Laboratory results reported in ChEMBL document CHEMBL1921722, “In vitro and in vivo evaluation of select kahalalide F analogs with antitumor and antifungal activities” (Bioorg Med Chem, 2011).
Activity calls are given as the source filed them. No cut-off for these calls is given here.

How the values were obtained:
[1] = tested on: Escherichia coli; test: Antimicrobial activity against Escherichia coli ATCC 35218 by CLSI method; assay type: functional, organism-based
[2] = tested on: MCF7; test: Cytotoxicity against human MCF7 cells by sulforhodamine B assay; assay type: functional
[3] = tested on: Fusarium sp.; test: Antimicrobial activity against Fusarium sp. by CLSI method; assay type: functional, organism-based
[4] = tested on: DU-145; test: Cytotoxicity against human DU145 cells assessed as cell growth at 800 nM by sulforhodamine B assay relative to control; assay type: functional; details: read-out: Activity
[5] = tested on: SK-MEL-2; test: Cytotoxicity against human SK-MEL-2 cells assessed as cell growth at 800 nM by sulforhodamine B assay relative to control; assay type: functional; details: read-out: Activity
[6] = tested on: SN12C; test: Cytotoxicity against human SN12C cells assessed as cell growth at 8 nM by sulforhodamine B assay relative to control; assay type: functional; details: read-out: Activity
[7] = tested on: SF-268; test: Cytotoxicity against human SF268 cells assessed as cell growth at 80 nM by sulforhodamine B assay relative to control; assay type: functional; details: read-out: Activity
[8] = tested on: NCI-H522; test: Cytotoxicity against human NCI-H522 cells assessed as cell growth at 8 nM by sulforhodamine B assay relative to control; assay type: functional; details: read-out: Activity
[9] = tested on: ACHN; test: Cytotoxicity against human ACHN cells assessed as cell growth at 8 nM by sulforhodamine B assay relative to control; assay type: functional; details: read-out: Activity
How it was run: (§1)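 Run at NCI in the DTP 60-cell-line human tumor panel by standard procedure. Compounds were first screened at a single concentration, then tested at five tenfold-spaced concentrations. GI50 is the concentration reducing treated-cell growth to half that of untreated controls; TGI is the concentration completely halting growth.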

[10] = tested on: IGROV-1; test: Cytotoxicity against human IGROV1 cells assessed as cell growth at 8 uM by sulforhodamine B assay relative to control; assay type: functional; details: read-out: Activity
[11] = tested on: NCI-H460; test: Cytotoxicity against human NCI-H460 cells assessed as cell growth at 80 uM by sulforhodamine B assay relative to control; assay type: functional; details: read-out: Activity
[12] = tested on: HCT-15; test: Cytotoxicity against human HCT15 cells assessed as cell growth at 80 uM by sulforhodamine B assay relative to control; assay type: functional; details: read-out: Activity
[13] = tested on: NCI-H23; test: Cytotoxicity against human NCI-H23 cells assessed as cell growth at 80 uM by sulforhodamine B assay relative to control; assay type: functional; details: read-out: Activity
[14] = tested on: COLO 205; test: Cytotoxicity against human COLO205 cells assessed as cell growth at 8 nM by sulforhodamine B assay relative to control; assay type: functional; details: read-out: Activity; how it was run: as §1
[15] = tested on: MOLT-4; test: Cytotoxicity against human MOLT4 cells assessed as cell growth at 8 nM by sulforhodamine B assay relative to control; assay type: functional; details: read-out: Activity
[16] = tested on: SK-OV-3; test: Cytotoxicity against human SKOV3 cells assessed as cell growth at 8 uM by sulforhodamine B assay relative to control; assay type: functional; details: read-out: Activity
[17] = tested on: UO-31; test: Cytotoxicity against human UO31 cells assessed as cell growth at 80 nM by sulforhodamine B assay relative to control; assay type: functional; details: read-out: Activity
[18] = tested on: NCI-H460; test: Cytotoxicity against human NCI-H460 cells assessed as cell growth at 8 uM by sulforhodamine B assay relative to control; assay type: functional; details: read-out: Activity
[19] = tested on: Mus musculus; test: Acute toxicity in athymic nude mouse assessed as mortality at 12.5 mg/kg, […]; assay type: organism-based; parameters: dose 12.5 mg/kg, route intraperitoneal; details: in vivo, ip, 576 h
[20] = tested on: K562; test: Cytotoxicity against human K562 cells assessed as cell growth at 80 uM by sulforhodamine B assay relative to control; assay type: functional; details: read-out: Activity
[21] = tested on: SF-539; test: Cytotoxicity against human SF539 cells by sulforhodamine B assay; assay type: functional
How it was run: (§2)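 NCI Developmental Therapeutics Program 60-cell-line human tumor panel screen, run at NCI. A single-concentration pre-screen was followed by a five-concentration dose-response in 10-fold steps. GI50 is the concentration that reduces growth of treated cells to half that of untreated control cells. TGI is the concentration that completely halts growth.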

[22] = tested on: SF-295; test: Cytotoxicity against human SF295 cells by sulforhodamine B assay; assay type: functional; how it was run: as §2
[23] = tested on: Malme-3M; test: Cytotoxicity against human MALME-3M cells assessed as cell growth at 8 uM by sulforhodamine B assay relative to control; assay type: functional; details: read-out: Activity
[24] = tested on: OVCAR-3; test: Cytotoxicity against human OVCAR3 cells by sulforhodamine B assay; assay type: functional; how it was run: as §2
[25] = tested on: OVCAR-5; test: Cytotoxicity against human OVCAR5 cells assessed as cell growth at 800 nM by sulforhodamine B assay relative to control; assay type: functional; details: read-out: Activity
[26] = tested on: HL-60(TB); test: Cytotoxicity against human HL-60(TB) cells assessed as cell growth at 80 nM by sulforhodamine B assay relative to control; assay type: functional; details: read-out: Activity
[27] = tested on: M14; test: Cytotoxicity against human M14 cells by sulforhodamine B assay; assay type: functional; how it was run: as §2
[28] = tested on: OVCAR-4; test: Cytotoxicity against human OVCAR4 cells assessed as cell growth at 80 uM by sulforhodamine B assay relative to control; assay type: functional; details: read-out: Activity
[29] = tested on: SNB-75; test: Cytotoxicity against human SNB75 cells by sulforhodamine B assay; assay type: functional; how it was run: as §2
[30] = tested on: HOP-92; test: Cytotoxicity against human HOP92 cells assessed as cell growth at 80 nM by sulforhodamine B assay relative to control; assay type: functional; details: read-out: Activity
[31] = tested on: OVCAR-8; test: Cytotoxicity against human OVCAR8 cells by sulforhodamine B assay; assay type: functional
How it was run: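 NCI Developmental Therapeutics Program 60-cell-line human tumor panel, standard procedure. Single-concentration prescreen first; active compounds then tested at five concentrations. GI50 is the concentration reducing growth of treated cells to half that of untreated controls.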

[32] = tested on: NCI-H23; test: Cytotoxicity against human NCI-H23 cells assessed as cell growth at 80 nM by sulforhodamine B assay relative to control; assay type: functional; details: read-out: Activity
[33] = tested on: U-251; test: Cytotoxicity against human U251 cells assessed as cell growth at 8 nM by sulforhodamine B assay relative to control; assay type: functional; details: read-out: Activity
[34] = tested on: SR; test: Cytotoxicity against human SR cells assessed as cell growth at 800 nM by sulforhodamine B assay relative to control; assay type: functional; details: read-out: Activity
[35] = tested on: SK-MEL-5; test: Cytotoxicity against human SK-MEL-5 cells by sulforhodamine B assay; assay type: functional; how it was run: as §2
[36] = tested on: Malme-3M; test: Cytotoxicity against human MALME-3M cells assessed as cell growth at 80 uM by sulforhodamine B assay relative to control; assay type: functional; details: read-out: Activity
[37] = tested on: SN12C; test: Cytotoxicity against human SN12C cells by sulforhodamine B assay; assay type: functional; how it was run: as §2
[38] = tested on: Malme-3M; test: Cytotoxicity against human MALME-3M cells assessed as cell growth at 800 nM by sulforhodamine B assay relative to control; assay type: functional; details: read-out: Activity
[39] = tested on: HCT-116; test: Cytotoxicity against human HCT116 cells assessed as cell growth at 80 nM by sulforhodamine B assay relative to control; assay type: functional; details: read-out: Activity
[40] = tested on: HCT-116; test: Cytotoxicity against human HCT116 cells assessed as cell growth at 8 uM by sulforhodamine B assay relative to control; assay type: functional; details: read-out: Activity
[41] = tested on: NCI-H460; test: Cytotoxicity against human NCI-H460 cells by sulforhodamine B assay; assay type: functional; how it was run: as §2
[42] = tested on: MDA-MB-435; test: Cytotoxicity against human MDA-MB-435 cells by sulforhodamine B assay; assay type: functional; how it was run: as §2

C/C=C1\NC(=O)[C@H](Cc2ccccc2)NC(=O)[C@@H](C(C)C)NC(=O)[C@@H]([C@@H](C)CC)NC(=O)[C@H](NC(=O)[C@H](NC(=O)[C@H](CCCNCc2ccc(F)c(C)c2)NC(=O)[C@H]2CCCN2C(=O)[C@H](NC(=O)[C@@H](NC(=O)[C@@H](NC(=O)[C@H](NC(=O)CCCC(C)C)C(C)C)[C@@H](C)O)C(C)C)C(C)C)[C@@H](C)CC)[C@@H](C)OC(=O)[C@H](C(C)C)NC1=O
Activity [1]: inactive | GI50 [2]: 1.26 µM | Activity [3]: Active | growth at 0.8 µM [4]: -85% | growth at 0.8 µM [5]: 100% | growth at 0.008 µM [6]: 89% | growth at 0.08 µM [7]: 99% | growth at 0.008 µM [8]: 104% | growth at 0.008 µM [9]: 100% | growth at 8 µM [10]: -75% | growth at 80 µM [11]: 2% | growth at 80 µM [12]: -78% | growth at 80 µM [13]: -82% | growth at 0.008 µM [14]: 99% | growth at 0.008 µM [15]: 103% | growth at 8 µM [16]: -96% | growth at 0.08 µM [17]: 106% | growth at 8 µM [18]: -71% | Activity [19]: Non-toxic | growth at 80 µM [20]: -14% | GI50 [21]: 1.29 µM | LC50 [21]: 4.37 µM | TGI ([21]; read-out: pTGI (converted)): 2.4 µM | GI50 [22]: 1.26 µM | TGI ([22]; read-out: pTGI (converted)): 2.4 µM | growth at 8 µM [23]: -77% | GI50 [24]: 0.437 µM | LC50 [24]: 3.47 µM | TGI ([24]; read-out: pTGI (converted)): 1.48 µM | growth at 0.8 µM [25]: 55% | growth at 0.08 µM [26]: 97% | GI50 [27]: 1.35 µM | TGI ([27]; read-out: pTGI (converted)): 2.4 µM | growth at 80 µM [28]: -20% | GI50 ([29]; read-out: GI50): 0.37 µM | TGI ([29]; read-out: TGI): 1.25 µM | GI50 ([29]; read-out: pGI50 (converted)): 0.372 µM | TGI ([29]; read-out: pTGI (converted)): 1.26 µM | growth at 0.08 µM [30]: 105% | GI50 [31]: 1.86 µM | LC50 [31]: 75.9 µM | growth at 0.08 µM [32]: 100% | growth at 0.008 µM [33]: 96% | growth at 0.8 µM [34]: 98% | GI50 [35]: 1.15 µM | LC50 [35]: 3.98 µM | TGI ([35]; read-out: pTGI (converted)): 2.14 µM | growth at 80 µM [36]: 12% | GI50 [37]: 1.26 µM | LC50 [37]: 4.9 µM | TGI ([37]; read-out: pTGI (converted)): 2.45 µM | growth at 0.8 µM [38]: 102% | growth at 0.08 µM [39]: 96% | growth at 8 µM [40]: -100% | GI50 [41]: 1.51 µM | GI50 [42]: 1.15 µM | TGI ([42]; read-out: pTGI (converted)): 2.19 µM
